In ChEMBL document CHEMBL1147105, “In vitro and in vivo activities of PD 0305970 and PD 0326448, new bacterial gyrase/topoisomerase inhibitors with potent antibacterial activities versus multidrug-resistant gram-positive and fastidious organism groups” (2007):
Converted amounts (≈) assume the structure as drawn. The source made the active and inactive calls.

How the values were obtained:
Streptococcus pneumoniae [1] = assay: Bactericidal activity against Streptococcus pneumoniae SV1 at 2 ug/ml by time-kill study; format: functional, organism-based
Method in brief: (§1)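 Time-kill in 10 ml of cation-adjusted Mueller-Hinton broth with 3% lysed horse blood, without agitation. Multiples of MIC tested. Samples taken at 0, 2, 4, 6 and 24 h and plated on tryptic soy agar with 5% sheep blood after ≥250-fold dilution, detection limit 10 CFU/ml. Counts read after 24 h at 35°C. Bactericidal defined as a ≥3 log10 drop from the starting inoculum within 24 h.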

Streptococcus pyogenes [2] = assay: Bactericidal activity against Streptococcus pyogenes C203 at 2 ug/ml by time-kill study; format: functional, organism-based; method in brief: as §1
Streptococcus pyogenes [3] = assay: Antibacterial efficacy against Streptococcus pyogenes C203 infected orally dosed CD1 mouse model; format: functional; conditions: C203, po
Method in brief: (§2)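 Sepsis model in female CD1 mice (6–8 weeks, 18–22 g). Lethal i.p. challenge (0.5 ml) at ≥100 median lethal doses. Streptococci were given in Todd-Hewitt broth; other organisms were given with 20% hog gastric mucin. A single oral gavage dose (0.5 ml, in 0.5% methylcellulose) was given at the time of challenge. The PD50 (mg/kg) was calculated by probit analysis.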

Streptococcus pneumoniae [4] = assay: Bactericidal activity against Streptococcus pneumoniae SV1 at 0.008 ug/ml by time-kill study; format: functional, organism-based; method in brief: as §1
Staphylococcus aureus [5] = assay: Antibacterial efficacy against ciprofloxacin and methicillin-resistant Staphylococcus aureus SA2017 infected orally dosed CD1 mouse model; format: functional; method in brief: as §2
Staphylococcus aureus [6] = assay: Antibacterial efficacy against methicillin-resistant Staphylococcus aureus SA1417 infected orally dosed CD1 mouse model; format: functional; method in brief: as §2
Streptococcus pyogenes [7] = assay: Bactericidal activity against Streptococcus pyogenes C203 at 0.008 ug/ml by time-kill study; format: functional, organism-based; method in brief: as §1
Enterococcus faecalis = assay: Antibacterial efficacy against Enterococcus faecalis MGH2 infected orally dosed CD1 mouse model; format: functional; method in brief: as §2
Streptococcus pneumoniae [8] = assay: Antibacterial efficacy against Streptococcus pneumoniae SVI infected orally dosed CD1 mouse model; format: functional; conditions: po; method in brief: as §2
Staphylococcus aureus [9] = assay: Antibacterial efficacy against methicillin-susceptible Staphylococcus aureus UC76 infected orally dosed CD1 mouse model; format: functional; conditions: UC76, po; method in brief: as §2

O=C(O)c1cn(C2CC2)c2cc(N3CCNCC3)c(F)cc2c1=O [CIPROFLOXACIN]
Activity (Streptococcus pneumoniae [1]): Active
Activity (Streptococcus pyogenes [2]): Active
MIC (Streptococcus pyogenes [3]): 0.5 µg/mL (≈ 1.51 µM)
ED50 (Streptococcus pyogenes [3]; read-out: PD50): > 100 mg/kg
Activity (Streptococcus pneumoniae [4]): Active
MIC (Staphylococcus aureus [5]): > 64 µg/mL
ED50 (Staphylococcus aureus [5]; read-out: PD50): > 100 mg/kg
MIC (Staphylococcus aureus [6]): 0.5 µg/mL (≈ 1.51 µM)
ED50 (Staphylococcus aureus [6]; read-out: PD50): 18 mg/kg
Activity (Streptococcus pyogenes [7]): Active
MIC (Enterococcus faecalis): 0.5 µg/mL (≈ 1.51 µM)
MIC (Streptococcus pneumoniae [8]): 2 µg/mL (≈ 6.04 µM)
ED50 (Streptococcus pneumoniae [8]; read-out: PD50): > 100 mg/kg
MIC (Staphylococcus aureus [9]): 0.06 µg/mL (≈ 0.181 µM)
ED50 (Staphylococcus aureus [9]; read-out: PD50): 9.1 mg/kg
